Bioassay records from PubChem.
beta cell repl: MIN6 beta-cell proliferation induction; MIN6 cells proliferation, ATPlite luminescence, 48 h; cells starved in 0.2% serum; 100% = growth in 10% serum; proliferation, % at 10 µM; 330,000 tested, 0.29% active; AID 2380;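 active means compounds whose signal lies at least 3.5 SD above the mean of all wells on their plate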;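 further: 0% = DMSO-treated cells in low-serum medium and 100% = 10% serum control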
ANO1 activ: activates or potentiates the mouse TMEM16A chloride channel | Q8BHY3 | AID 623877 | HEK293 TMEM16A/YFP-H148Q/I152L, iodide quench fluorescence; active compounds read low | 340,000 tested, 0.3% active | B-score at 10 µM;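 active means fluorescence-ratio B-score plate-corrected deviation score at least 3 library SD below zero, with starting fluorescence score within 5 deviations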;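 further: channel opened by trigger with iodide after compound preincubation; score built on the fluorescence ratio of max minus min over baseline; more negative score means more quench and so TMEM16A activation or potentiation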
MC4R antag cAMP: blocks human MC4R cAMP signaling. inhibition, % at 6.5 µM. 360,000 tested, 0.48% active. P32245. MC4R-expressing cells, MTII-stimulated cAMP, LANCE TR-FRET;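 active means inhibition above its plate's cutoff, the mean of tested wells on that plate plus 3 SD, cut at about 29% in these data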;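 further: 0% = Melanotan II alone and 100% = Melanotan II plus saturating MCL0020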
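Material: human MC4R-expressing U2OS cells. Probe or stimulus: Melanotan II challenge. Dosing: 6.5 µM single dose. Times: 30-min compound, 1-h challenge, 1-h detection, room temperature. Technique: TR-FRET with Eu-cAMP and labeled anti-cAMP, 671 nm. Replication: singlicate.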
ANO1 block: blocks the mouse calcium-activated chloride channel TMEM16A. Q8BHY3. HEK293 TMEM16A/YFP iodide influx fluorescence, ionomycin. normalized B-score (activity score, 25-100; higher = stronger inhibition) at 10 µM. 310,000 tested, 1.2% active;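 active means ratio plate-corrected score three or more library SD toward inhibition, starting fluorescence score within five deviations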;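 further: score derived from kinetic fluorescence span divided by baseline fluorescence per well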
MC4R ag barr: human MC4R agonism via beta-arrestin; U2OS MC4R beta-arrestin complementation, luminescence; percent of melanotan II response, DMSO zero; activation, % at 8.9 µM; 360,000 tested, 0.98% active;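 active means activation above a per-plate cutoff, the mean activation of sample wells on that plate plus 3 SD, cut at about 8% in these data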
HTR2A ag: agonists of mouse serotonin 5-HT2A receptor (HTR2A); P35363; CHO-K1 mHTR2A beta-arrestin complementation, luminescence; percent of 30 µM serotonin response; activation, % at 7.6 µM; 360,000 tested, 0.66% active;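 active means activation above a run cutoff, the mean activation of all tested compounds plus 3 SD, cut at about 14% in these data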;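 further: 0% = plate median of compound wells and 100% = 30 µM serotonin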
MOR ag counter: OPRM1 agonism in mouse HTR2A counterscreen; 2,300 tested, 5.3% active; activation, % at 9.3 µM; shares compounds with HTR2A ag; U2OS OPRM1 beta-arrestin PathHunter, luminescence; DMSO 0%, DAMGO 9.3 µM 100%;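 active means mean activation above the mean of DMSO-only wells plus 3 SD, cut at about 0.5% in these data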
m5-HT2A ag conf: mouse HTR2A agonism confirmed | shares compounds with HTR2A ag | CHO-K1 PathHunter beta-arrestin recruitment, luminescence; DMSO 0%, 30 µM serotonin 100% | activation, % at 7.6 µM | 2,300 tested, 19% active;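 active means mean activation across triplicates above the hit threshold derived in the original primary screen, cut at about 15% in these data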
* hit, by the source's call; i = inactive; x = no result shown. Sampled rows, rich in hits. Any-hit rate of the full collection: about 3.4%.

SMILES	beta cell repl	ANO1 activ	MC4R antag cAMP	ANO1 block	MC4R ag barr	HTR2A ag	MOR ag counter	m5-HT2A ag conf
CC1(C)C(C=C(Cl)Cl)C1C(=O)N1CCN(Cc2ccccc2)CC1 (centres undefined)	-2.3	i	-3.1	i	-0.2	20.0*	-0.5	75.7*
CCOC(=O)C1=C(CS(=O)(=O)c2ccccc2)NC(=O)NC1c1ccccc1OCC (centres undefined)	8.3	i	2.2	i	-0.3	17.2*	-0.6	-1.2
COc1cc(C)nc(N2CCCC(C(=O)NC3CCC(C)CC3)C2)n1 (centres undefined)	-2.6	x	x	i	x	x	x	x
CCn1c(C)nc2cc(C(=O)NNC(=O)CN(C)S(=O)(=O)c3ccc(NC(C)=O)cc3)ccc21	-0.2	i	6.5	x	-1.6	4.0	x	x
CN=C(c1ccc(C)cc1)n1c(=S)nc(-c2ccc(C)cc2)n(C)c1=S	4.7	i	15.7	i	-0.3	15.5*	-0.5	-4.6
CC(=O)Nc1cccc(NC(=O)CSc2ncc(C(=O)Nc3ccc(F)cc3)c(=O)n2C)c1	-2.0	i	24.6	i	1.3	4.3	x	x
O=C(CC1CS(=O)(=O)CC1CC(=O)Oc1ccccc1F)Oc1ccccc1F (centres undefined)	-0.8	i	9.6	i	-1.7	16.2*	-0.5	-2.2
N#Cc1ccccc1Cn1c(=O)n(CCCC(=O)NCc2ccc3c(c2)OCO3)c(=O)c2ccccc21	0.0	i	0.9	i	-0.8	14.6*	-0.3	-2.3
Cc1cc(OCC(=O)NCC(c2ccc(F)cc2)N2CCOCC2)ccc1Cl (centres undefined)	-5.2	i	-5.7	x	-2.7	-1.0	x	x
CC(=O)Nc1nc(-c2ccc3c(c2)CCN3S(C)(=O)=O)cs1	-2.2	i	-5.4	i	-1.4	4.8	x	x
CN(CC(=O)Nc1c(F)cccc1F)Cc1cccs1	-0.6	i	4.2	i	1.0	3.8	x	x
CCOC(=O)c1ccc(COc2ccc(C(C)C)cc2)o1	-2.6	i	12.5	i	-0.8	-0.9	x	x
CN(Cc1cnn(C)c1)C(=O)CC1C(=O)NCCN1Cc1cccc(Oc2ccccc2)c1 (centres undefined)	-2.0	i	3.6	i	-0.7	3.3	x	x
CCc1nn(CC(=O)NCCc2ccc(S(N)(=O)=O)cc2)c(=O)c2cc3sccc3n12	-2.3	i	-3.9	i	0.4	26.5*	-0.7	-2.2
OCC[C@H]1C[C@@H](O)[C@H](O)[C@@]2(CCc3ccccc3O2)O1	-4.8	i	10.5	i	-1.9	-5.2	x	x
COc1cccc(C(=O)NC23CC4CC(CC(C4)C2)C3)c1	-4.0	i	11.4	i	1.0	-5.7	x	x
CCCn1cnnc1CNC(=O)[C@H]1O[C@@H](n2ccc(=O)[nH]c2=O)[C@H](O)[C@@H]1O	x	x	x	x	x	-2.9	x	x
O=[N+]([O-])c1cccc(S(=O)(=O)NCCc2cn3ccccc3n2)c1	-0.7	i	-3.4	i	3.6	15.1*	-0.5	-1.9
Cc1ccccc1-n1c(SC(C)C(=O)NCC2CCCO2)nnc1-c1ccncc1 (centres undefined)	x	i	4.6	x	-0.6	15.2*	-0.3	-0.6
COc1ccc(S(=O)(=O)N2CCC(N3CCN(Cc4ccccc4)CC3)CC2)cc1	-0.8	i	-2.5	i	-0.3	22.1*	-0.7	41.5*
O=C(CCC(F)(F)F)N1CCCC(N2CCN(c3cccc(Cl)c3)CC2)C1 (centres undefined)	x	i	11.4	i	-1.5	-5.2	x	x
